The values that follow come from ChEMBL document CHEMBL1135117, “Identification of potent and selective oxytocin antagonists. Part 2: further investigation of benzofuran derivatives” (Bioorg Med Chem Lett, 2002).

A short description of data set [1]: Compound was tested for its half life in dog. The format is ADME, organism-based, Canis lupus familiaris. To be noted: in vivo.
Data set [2] is described as follows: Compound was tested for plasma clearance in rat. The format is ADME, organism-based.
The nature of data set [3]: Bioavailability in rat. The format is ADME, organism-based. Particulars: in vivo.
Data set [4] can be described thus: Bioavailability in dog. It counts as ADME, organism-based, Canis lupus familiaris. To be noted: in vivo.
A further data set addresses T1, Oxytocin receptor (Homo sapiens, UniProt P30559).
T1 sequence (P30559 whole entry): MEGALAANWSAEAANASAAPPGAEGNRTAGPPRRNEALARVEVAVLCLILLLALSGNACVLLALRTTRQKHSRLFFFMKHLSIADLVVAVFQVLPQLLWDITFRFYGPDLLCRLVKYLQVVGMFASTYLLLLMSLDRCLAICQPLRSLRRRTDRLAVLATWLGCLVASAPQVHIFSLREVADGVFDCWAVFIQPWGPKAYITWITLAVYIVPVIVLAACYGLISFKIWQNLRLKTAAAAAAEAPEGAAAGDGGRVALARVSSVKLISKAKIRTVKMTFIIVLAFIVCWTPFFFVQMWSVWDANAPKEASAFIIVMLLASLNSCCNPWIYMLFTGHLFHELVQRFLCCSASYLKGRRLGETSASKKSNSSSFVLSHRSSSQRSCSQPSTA
Description: Displacement of 3[H]oxytocin from human oxytocin receptor.

Data set [5] in a line: Compound was tested for its half life in rat. Particulars: in vivo. The format is ADME, organism-based.
A short description of data set [6]: Compound was tested for plasma clearance in dog. The format is ADME, organism-based, Canis lupus familiaris.
The target of another data set is Vasopressin V1a receptor (Homo sapiens, UniProt P37288). Kind of data set: Compound was tested for its ability to displace vasopressin from human Vasopressin V1a receptor.
In data set [7] the target is T2, Oxytocin receptor (Homo sapiens) (UniProt P30559).
T2 sequence (whole entry): T1 sequence (P30559 whole entry)
Description: Tested for ratio of displacement of 3H oxytocin from human OT in presence and absence of 50 mg/mL human serum albumin. Summed up: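 Displacement of [3H]oxytocin from human OT receptor, with IC50 measured with and without 50 mg/mL human serum albumin. The radioligand was made up in buffer containing 100 mg/mL HSA, a pre-dilution level. The value is the ratio of the IC50 with HSA to the IC50 without HSA.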

For another data set, the target named is Albumin (Homo sapiens, UniProt P02768). Kind of data set: Compound was tested for Serum albumin binding.
Data set [8] in a line: Tested for the pharmacokinetic parameter in rat and expressed as area under curve. Set-up: concentration or dose not given beside the values. Particulars: in vivo. It counts as ADME, organism-based.

Sequence of Albumin (P02768 whole entry): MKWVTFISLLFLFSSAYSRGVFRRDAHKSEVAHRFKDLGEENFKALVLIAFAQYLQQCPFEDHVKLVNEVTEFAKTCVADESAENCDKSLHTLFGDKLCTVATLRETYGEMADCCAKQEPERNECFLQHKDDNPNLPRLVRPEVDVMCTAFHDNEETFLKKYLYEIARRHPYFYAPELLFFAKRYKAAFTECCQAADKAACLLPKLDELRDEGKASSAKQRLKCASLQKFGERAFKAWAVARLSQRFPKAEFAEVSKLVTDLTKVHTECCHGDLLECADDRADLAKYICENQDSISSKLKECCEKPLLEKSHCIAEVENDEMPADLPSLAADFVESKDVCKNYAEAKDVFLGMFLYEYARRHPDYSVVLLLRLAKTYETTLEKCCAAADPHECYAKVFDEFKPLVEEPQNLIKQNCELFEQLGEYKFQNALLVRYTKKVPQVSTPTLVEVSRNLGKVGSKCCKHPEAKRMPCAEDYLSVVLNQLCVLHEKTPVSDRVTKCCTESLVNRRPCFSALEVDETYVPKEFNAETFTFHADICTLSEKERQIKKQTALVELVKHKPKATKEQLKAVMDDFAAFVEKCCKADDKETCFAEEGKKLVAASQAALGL
Sequence of Vasopressin V1a receptor (P37288 whole entry): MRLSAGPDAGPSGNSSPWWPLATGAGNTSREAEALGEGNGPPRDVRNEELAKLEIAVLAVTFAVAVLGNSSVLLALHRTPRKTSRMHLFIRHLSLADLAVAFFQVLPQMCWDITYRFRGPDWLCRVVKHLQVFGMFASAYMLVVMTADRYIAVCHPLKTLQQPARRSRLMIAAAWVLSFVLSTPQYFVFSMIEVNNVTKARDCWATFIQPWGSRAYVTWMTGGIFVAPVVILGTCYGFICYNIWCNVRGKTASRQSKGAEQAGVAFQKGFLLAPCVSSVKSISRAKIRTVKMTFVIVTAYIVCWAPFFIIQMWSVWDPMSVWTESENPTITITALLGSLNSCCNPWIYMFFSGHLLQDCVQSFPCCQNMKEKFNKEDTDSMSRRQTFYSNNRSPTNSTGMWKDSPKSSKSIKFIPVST

For orientation: half-life means how long it takes for the measured level to halve. As a reminder, the clearance is a measure of how efficiently the substance is removed, as volume per time. By bioavailability is commonly meant the share of a dose that reaches the circulation, judged against a reference dose that is usually intravenous. A word on the Ki: it is the dissociation constant of the complex between target and ligand, obtained from inhibition or displacement. With `O=C(Cn1ccc(N2CCOCC2)nc1=O)NCc1cc2cc(C(=O)N3CCC(N4C(=O)OCc5ccccc54)CC3)ccc2o1`, the half-life was 1.2 h in data set [1] and 0.8 h in data set [5]. Moreover, the clearance in [2] was found to be 17 mL/min/kg; in [6], 11 mL/min/kg. Further, the figures for the bioavailability in data set [3] and in data set [4] were < 1% and 2%, respectively. The compound also had a Ki on Oxytocin receptor of 0.000501 µM.

In [2], `O=C(Cn1cc(C(F)(F)F)ccc1=O)NCc1cc2cc(C(=O)N3CCC(N4C(=O)OCc5cccc(F)c54)CC3)ccc2o1` yielded a clearance of 11 mL/min/kg. Further, in [3], the bioavailability came out at 67%. The compound also gave an inhibition constant (Ki) at Oxytocin receptor of 0.00794 µM. In addition, the half-life in data set [5] was 1.2 h.

With `O=C(Cn1cc(C(F)(F)F)ccc1=O)NCc1cc2cc(C(=O)N3CCC(N4C(=O)OCc5ccc(Cl)cc54)CC3)ccc2o1`, the clearance in [2] is 21 mL/min/kg. The bioavailability in data set [3] was found to be 35%. Also, at Oxytocin receptor, affinity was put at a Ki of 0.00316 µM. For the same compound, the half-life in data set [5] is 1 h.

For `O=C(Cn1cc(C(F)(F)F)ccc1=O)NCc1cc2cc(C(=O)N3CCC(N4C(=O)OCc5cc(F)ccc54)CC3)ccc2o1`, the clearance in [2] came out at 17 mL/min/kg. Also, the bioavailability in data set [3] was 18%. Besides, at Oxytocin receptor, affinity was put at a Ki of 0.00631 µM. The half-life in data set [5] is 0.9 h.

Turning to `COc1cccn(CC(=O)NCc2cc3cc(C(=O)N4CCC(N5C(=O)OCc6ccccc65)CC4)ccc3o2)c1=O`, the half-life in data set [1] is 1.1 h; in [5], 1.2 h. Moreover, the Ki on Vasopressin V1a receptor is 1.58 µM; on Oxytocin receptor it was 0.00251 µM. Besides, the clearance in data set [2] amounted to 22 mL/min/kg; in data set [6], 19 mL/min/kg. The bioavailability in data set [3] amounted to 3%; in data set [4], 68%.

As for `Cn1ncc2c(=O)n(CC(=O)NCc3cc4cc(C(=O)N5CCC(N6C(=O)OCc7ccccc76)CC5)ccc4o3)cnc21`, in data set [1], the half-life is 1 h. This compound yielded a bioavailability in data set [4] of 36%. Moreover, the Ki at Oxytocin receptor is 0.00126 µM. Also, the clearance in [6] was 11 mL/min/kg.

In the case of `O=C(c1ccc2oc(CN3CCCC[C@H]3Cn3cc(C(F)(F)F)ccc3=O)cc2c1)N1CCC(N2C(=O)OCc3ccccc32)CC1`, the HSA shift in [7] worked out at 90. In addition, the Ki on Oxytocin receptor was 0.01 µM. The Binding on Albumin came to 98%.

With `O=C(Cn1cc(C(F)(F)F)ccc1=O)NCc1cc2cc(C(=O)N3CCC(N4C(=O)OCc5ccc(F)cc54)CC3)ccc2o1`, the Ki on Oxytocin receptor is 0.00631 µM.

The compound `O=C(Cn1cc(C(F)(F)F)ccc1=O)NCc1cc2ccc(C(=O)N3CCC(N4C(=O)OCc5ccccc54)CC3)cc2o1` showed a Ki on Oxytocin receptor of 0.1 µM.

As for `O=C(c1ccc2oc(-c3cc(Cn4cc(C(F)(F)F)ccc4=O)ccn3)cc2c1)N1CCC(N2C(=O)OCc3ccccc32)CC1`, at Oxytocin receptor, the Ki was > 3.16 µM. For the same compound, the Binding at Albumin amounted to 96%.

Consider `O=C(Cn1cc(C(F)(F)F)ccc1=O)NCc1nc2cc(C(=O)N3CCC(N4C(=O)OCc5ccccc54)CC3)ccc2s1`, for which, at Oxytocin receptor, the Ki was 0.0794 µM.

The term AUC denotes concentration integrated over time. Turning to `O=C(c1ccc2oc(CN3CCC[C@@H](n4cc(C(F)(F)F)ccc4=O)C3)cc2c1)N1CCC(N2C(=O)OCc3ccccc32)CC1`, the HSA shift in data set [7] was 222. The clearance in [2] is 28 mL/min/kg. The compound also displayed a bioavailability in data set [4] of 2%. This compound also showed a Ki on Oxytocin receptor of 0.0251 µM. In [5], the half-life is 0.6 h. The compound further gave a Binding on Albumin of 96%. The same compound came in with an AUC in [8] of 150 ng·h/mL.

Regarding `O=C(Cn1cnc(C(F)(F)F)cc1=O)NCc1cc2cc(C(=O)N3CCC(N4C(=O)OCc5ccccc54)CC3)ccc2o1`, the half-life is 1.6 h in data set [1] and 0.8 h in data set [5]. Further, the Ki on Vasopressin V1a receptor is 3.98 µM; on Oxytocin receptor, 0.00398 µM. In addition, the figures for the clearance in data set [2] and in data set [6] were 20 mL/min/kg and 6 mL/min/kg, respectively. The bioavailability in [3] amounted to 14%; in data set [4], 34%.

With `O=C(c1ccc2oc(-c3cncc(Cn4cc(C(F)(F)F)ccc4=O)c3)cc2c1)N1CCC(N2C(=O)OCc3ccccc32)CC1`, in data set [7], the HSA shift came out at 17. For the same compound, in data set [2], the clearance was 7 mL/min/kg. Moreover, in [3], the bioavailability came to 41%. Besides, the inhibition constant Ki at Oxytocin receptor is 0.0631 µM. In data set [5], this compound showed a half-life of 1.4 h. Also, the Binding on Albumin stood at 96%. The AUC in data set [8] came to 5400 ng·h/mL.

In turn, `O=C(Cn1ccc(-c2ccccc2)nc1=O)NCc1cc2cc(C(=O)N3CCC(N4C(=O)OCc5ccccc54)CC3)ccc2o1` showed a half-life in [1] of 1.3 h. The Ki at Oxytocin receptor was 0.001 µM. Also, in data set [6], the clearance worked out at 9 mL/min/kg.

At Oxytocin receptor, `O=C(Cn1cc(C(F)(F)F)ccc1=O)NCc1cc2cc(C(=O)N3CCC(N4C(=O)OCc5c(F)cccc54)CC3)ccc2o1` showed a Ki of 0.1 µM.

In the case of `O=C(Cn1ccc2ccccc2c1=O)NCc1cc2cc(C(=O)N3CCC(N4C(=O)OCc5ccccc54)CC3)ccc2o1`, the half-life in [1] was 1.1 h; in [5] it was 0.8 h. The results for the clearance in [2] and in data set [6] were 10 mL/min/kg and 6 mL/min/kg, respectively. The compound further had a bioavailability in [3] of 17%. The compound further showed a Ki at Oxytocin receptor of 0.00631 µM.

Take `O=C(c1ccc2oc(-c3cccc(Cn4cc(C(F)(F)F)ccc4=O)c3)cc2c1)N1CCC(N2C(=O)OCc3ccccc32)CC1`: in data set [2], the clearance is 7 mL/min/kg. Further, in data set [3], the bioavailability is > 45%. In addition, the Ki at Oxytocin receptor was 0.794 µM. Further, the half-life in [5] is 2.2 h. At Albumin, this compound came in with a Binding of 98%. Besides, the AUC in data set [8] was 5700 ng·h/mL.

As for `Cn1c(CNC(=O)Cn2cc(C(F)(F)F)ccc2=O)cc2ccc(C(=O)N3CCC(N4C(=O)OCc5ccccc54)CC3)cc21`, the inhibitory constant (Ki) on Oxytocin receptor is 0.0501 µM.

Compound `O=C(Cn1cc(C(F)(F)F)ccc1=O)NCc1nc2ccc(C(=O)N3CCC(N4C(=O)OCc5ccccc54)CC3)cc2s1` showed a Ki at Oxytocin receptor of 0.01 µM.

As to `O=C(c1ccc2oc(-c3cccc(Cn4cc(C(F)(F)F)ccc4=O)n3)cc2c1)N1CCC(N2C(=O)OCc3ccccc32)CC1`, the HSA shift in [7] was determined as 87. The same compound gave a clearance in [2] of 12 mL/min/kg. In data set [3], the bioavailability stood at 22%. Also, the Ki at Oxytocin receptor is 0.01 µM. For the same compound, in data set [5], the half-life was 1.2 h. The Binding at Albumin amounted to 98%. The compound also came in with an AUC in data set [8] of 1500 ng·h/mL.

As for `O=C(Cn1cc(C(F)(F)F)ccc1=O)NCc1cc2cc(C(=O)N3CCC(N4C(=O)OCc5ccccc54)CC3)c(F)cc2o1`, in data set [2], the clearance was 21 mL/min/kg. In [3], this compound registered a bioavailability of 15%. This compound showed an inhibitory constant (Ki) at Oxytocin receptor of 0.00794 µM. For the same compound, the half-life in [5] was 1.3 h.

In data set [2], `O=C(Cn1cc(C(F)(F)F)ccc1=O)NCc1cc2cc(C(=O)N3CCC(N4C(=O)CCc5ccccc54)CC3)ccc2o1` returned a clearance of 13 mL/min/kg. The bioavailability in data set [3] was found to be 44%. The compound further had a Ki at Oxytocin receptor of 0.0251 µM. The same compound had a half-life in data set [5] of 1.1 h.

In turn, `O=C(Cn1ccccc1=O)NCc1cc2cc(C(=O)N3CCC(N4C(=O)OCc5ccccc54)CC3)ccc2o1` gave a half-life in data set [1] of 0.5 h. The compound further had a Ki on Oxytocin receptor of 0.00631 µM. This compound also yielded a clearance in data set [6] of 34 mL/min/kg.
